Experimental data taken from ChEMBL document CHEMBL5223165, “Discovery of Coumarin-Based MEK1/2 PROTAC Effective in Human Cancer Cells” (ACS Med Chem Lett, 2023).
Each block holds one compound with its values, some of them ahead of it. Activity calls are given as the source filed them. The rule behind the calls is not given here.

Legend:
[1] = biological target: T1, von Hippel-Lindau disease tumor suppressor/Dual specificity mitogen-activated protein kinase kinase 2/Dual specificity mitogen-activated protein kinase kinase 1 (Homo sapiens) (UniProt P36507+Q02750+P40337); experiment: Protac activity at VHL/MEK1/2 in human A549 cells assessed as MEK1/2 degradation at 10 uM incubated for 24 hrs by Western blot analysis relative to control; assay type: cell-based
T1 sequence (P36507 whole entry, looked up): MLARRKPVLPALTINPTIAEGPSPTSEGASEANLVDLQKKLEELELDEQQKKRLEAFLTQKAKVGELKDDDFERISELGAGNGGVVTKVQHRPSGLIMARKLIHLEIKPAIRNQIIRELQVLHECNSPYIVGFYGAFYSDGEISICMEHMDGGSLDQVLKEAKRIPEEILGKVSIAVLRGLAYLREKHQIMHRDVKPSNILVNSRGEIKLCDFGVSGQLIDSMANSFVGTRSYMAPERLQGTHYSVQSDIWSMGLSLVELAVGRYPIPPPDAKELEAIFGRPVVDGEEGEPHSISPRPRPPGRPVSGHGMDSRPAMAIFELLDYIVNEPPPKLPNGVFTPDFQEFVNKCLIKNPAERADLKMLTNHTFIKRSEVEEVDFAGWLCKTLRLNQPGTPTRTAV
T1 sequence (P40337 whole entry, looked up): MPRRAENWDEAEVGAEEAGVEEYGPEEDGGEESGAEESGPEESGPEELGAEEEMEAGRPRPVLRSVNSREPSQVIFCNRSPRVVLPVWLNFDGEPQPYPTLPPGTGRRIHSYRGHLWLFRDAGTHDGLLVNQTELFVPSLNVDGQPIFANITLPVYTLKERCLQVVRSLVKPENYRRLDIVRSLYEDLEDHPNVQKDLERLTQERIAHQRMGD
T1 sequence (Q02750 whole entry, looked up): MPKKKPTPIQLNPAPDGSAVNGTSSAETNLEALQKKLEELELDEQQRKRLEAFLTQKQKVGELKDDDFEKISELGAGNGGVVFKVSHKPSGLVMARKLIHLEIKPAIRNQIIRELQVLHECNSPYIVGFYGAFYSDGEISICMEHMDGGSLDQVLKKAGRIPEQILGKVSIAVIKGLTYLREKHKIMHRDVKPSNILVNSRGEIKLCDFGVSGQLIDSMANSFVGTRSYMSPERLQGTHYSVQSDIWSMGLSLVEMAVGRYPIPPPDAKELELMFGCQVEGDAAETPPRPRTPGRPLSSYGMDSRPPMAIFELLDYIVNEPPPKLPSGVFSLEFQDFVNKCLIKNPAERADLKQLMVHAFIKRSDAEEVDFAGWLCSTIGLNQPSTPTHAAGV

[2] = biological target: T2, Protein cereblon/Dual specificity mitogen-activated protein kinase kinase 1/Dual specificity mitogen-activated protein kinase kinase 2 (Homo sapiens) (UniProt P36507+Q02750+Q96SW2); experiment: Protac activity at CRBN/MEK1/2 in human A549 cells assessed as MEK1/2 degradation at 10 uM incubated for 24 hrs by Western blot analysis relative to control; assay type: cell-based
T2 sequence (P36507 whole entry, looked up): as the sequence (P36507 whole entry, looked up) above
T2 sequence (Q02750 whole entry, looked up): as the sequence (Q02750 whole entry, looked up) above
T2 sequence (Q96SW2 whole entry, looked up): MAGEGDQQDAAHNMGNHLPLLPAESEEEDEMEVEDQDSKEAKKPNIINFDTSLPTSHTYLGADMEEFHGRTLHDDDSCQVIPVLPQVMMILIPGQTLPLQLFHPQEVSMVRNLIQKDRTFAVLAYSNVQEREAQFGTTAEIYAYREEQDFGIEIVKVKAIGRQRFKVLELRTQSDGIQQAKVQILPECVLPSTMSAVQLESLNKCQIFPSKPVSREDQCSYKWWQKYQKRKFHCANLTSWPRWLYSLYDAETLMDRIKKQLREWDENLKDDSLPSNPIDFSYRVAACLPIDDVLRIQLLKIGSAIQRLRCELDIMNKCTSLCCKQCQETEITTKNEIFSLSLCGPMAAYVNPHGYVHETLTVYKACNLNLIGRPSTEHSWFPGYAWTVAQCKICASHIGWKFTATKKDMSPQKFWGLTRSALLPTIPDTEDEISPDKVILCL

[3] = biological target: T2, Protein cereblon/Dual specificity mitogen-activated protein kinase kinase 1/Dual specificity mitogen-activated protein kinase kinase 2 (Homo sapiens); experiment: Protac activity at CRBN/MEK1/2 in human A549 cells assessed as MEK1/2 degradation at 1 uM incubated for 24 hrs by Western blot analysis relative to control; assay type: cell-based
[4] = biological target: T1, von Hippel-Lindau disease tumor suppressor/Dual specificity mitogen-activated protein kinase kinase 2/Dual specificity mitogen-activated protein kinase kinase 1 (Homo sapiens); experiment: Protac activity at VHL/MEK1/2 in human A549 cells assessed as MEK1/2 degradation at 1 uM incubated for 24 hrs by Western blot analysis relative to control; assay type: cell-based
A-375 [5] = experiment: Antiproliferative activity against human A-375 cells assessed as inhibition of cell growth at 10 uM incubated for 48 hrs by MTT assay; assay type: functional; design: scale not given: the % may be the effect or the level left
[6] = biological target: T3, Dual specificity mitogen-activated protein kinase kinase; MEK1/2 (Homo sapiens, UniProt P36507+Q02750); experiment: Induction of MEK1/2 degradation in human A549 cells at 1 uM incubated for 24 hrs in presence of MLN4924 by Western blot analysis; assay type: cell-based
T3 sequence (P36507 whole entry, looked up): as the sequence (P36507 whole entry, looked up) above
T3 sequence (Q02750 whole entry, looked up): as the sequence (Q02750 whole entry, looked up) above

[7] = biological target: T3, Dual specificity mitogen-activated protein kinase kinase; MEK1/2; experiment: Induction of MEK1/2 degradation in human A549 cells at 1 uM incubated for 4 hrs by Western blot analysis; assay type: cell-based
Outline: (§1)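 Time course in A549 cells at 1 μM degrader, sampled at several time points up to 24 h. MEK1/2 protein reduction was judged by Western blot at each time point.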

[8] = biological target: T3, Dual specificity mitogen-activated protein kinase kinase; MEK1/2; experiment: Induction of MEK1/2 degradation in human A549 cells at 1 uM incubated for 24 hrs in presence of (2S,4R)-1-((S)-2-amino-3,3-dimethylbutanoyl)-4-hydroxy-N-((S)-1-(4-(4-methylthiazol-5-yl)phenyl)ethyl)pyrrolidine-2-carboxamide by Western blot analysis; assay type: cell-based
[9] = biological target: T3, Dual specificity mitogen-activated protein kinase kinase; MEK1/2; experiment: Induction of MEK1/2 degradation in human A549 cells at 1 uM incubated for 24 hrs in presence of MG132 by Western blot analysis; assay type: cell-based
[10] = biological target: Dual specificity mitogen-activated protein kinase kinase 2 (Homo sapiens, UniProt P36507); experiment: Induction of MEK2 degradation in human A549 cells incubated for 24 hrs by Western blot analysis; assay type: cell-based
Sequence of Dual specificity mitogen-activated protein kinase kinase 2 (P36507 whole entry): as the sequence (P36507 whole entry, looked up) above
Outline: (§2)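 A549 cells exposed to a range of degrader concentrations for 24 h. MEK1 and MEK2 protein levels were read by Western blot, and a separate half-maximal degradation concentration (DC50) was derived for each.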

[11] = biological target: T3, Dual specificity mitogen-activated protein kinase kinase; MEK1/2; experiment: Induction of MEK1/2 degradation in human A-375 cells incubated for 24 hrs by Western blot analysis; assay type: cell-based
Outline: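 A375 cells were given a concentration series of degrader for 24 h. MEK1/2 protein was quantified by immunoblot, and the DC50 (half-maximal degradation concentration) was taken from the dose-response.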

[12] = biological target: T3, Dual specificity mitogen-activated protein kinase kinase; MEK1/2; experiment: Induction of MEK1/2 degradation in human A549 cells at 1 uM incubated for 24 hrs by Western blot analysis; assay type: cell-based; outline: as §1
[13] = Selectivity ratio of IC50 for human A549 cells to IC50 for human A-375 cells; assay type: functional
A-375 [14] = experiment: Antiproliferative activity against human A-375 cells incubated for 4 days by MTT assay; assay type: functional, cell-based; details: A-375, 96 h
[15] = biological target: T3, Dual specificity mitogen-activated protein kinase kinase; MEK1/2; experiment: Induction of MEK1/2 degradation in human A549 cells at 1 uM incubated for 24 hrs in presence of 3-(3-amino-2-fluorobenzyl)-4-methyl-7-(pyrimidin-2-yloxy)-2H-chromen-2-one by Western blot analysis; assay type: cell-based
[16] = biological target: T3, Dual specificity mitogen-activated protein kinase kinase; MEK1/2; experiment: Induction of MEK1/2 degradation in human A549 cells assessed as reduction in pERK1/2 levels at 1 to 30 uM incubated for 24 hrs by Western blot analysis; assay type: cell-based; details: dose 1-30 µM
[17] = biological target: Dual specificity mitogen-activated protein kinase kinase 1 (Homo sapiens, UniProt Q02750); experiment: Induction of MEK1 degradation in human A549 cells incubated for 24 hrs by Western blot analysis; assay type: cell-based; outline: as §2
Sequence of Dual specificity mitogen-activated protein kinase kinase 1 (Q02750 whole entry): as the sequence (Q02750 whole entry, looked up) above

A549 = experiment: Antiproliferative activity against human A549 cells incubated for 4 days by MTT assay; assay type: functional, cell-based; details: A549, 96 h

Structure (SMILES): Cc1c(Cc2cccc(NCc3cn(CCOCCOCCNc4cccc5c4C(=O)N(C4CCC(=O)NC4=O)C5=O)nn3)c2F)c(=O)oc2cc(Oc3ncccn3)ccc12 (configuration not stated)
Activity [2]: inactive

Structure (SMILES): Cc1c(Cc2cccc(NCc3cn(CCOCCOCCNc4cccc5c4C(=O)N(C4CCC(=O)NC4=O)C5=O)nn3)c2)c(=O)oc2cc(Oc3ncccn3)ccc12 (configuration not stated)
Activity [2]: inactive

Structure (SMILES): Cc1c(Cc2cccc(NCc3cn(CCOCCOCCOCCNc4cccc5c4C(=O)N(C4CCC(=O)NC4=O)C5=O)nn3)c2)c(=O)oc2cc(Oc3ncccn3)ccc12 (configuration not stated)
Activity [2]: inactive

Structure (SMILES): Cc1ncsc1-c1ccc([C@H](C)NC(=O)[C@@H]2C[C@@H](O)CN2C(=O)[C@@H](NCCOCCOCCOCCn2cc(CNc3cccc(Cc4c(C)c5ccc(Oc6ncccn6)cc5oc4=O)c3F)nn2)C(C)(C)C)cc1
Activity [1]: inactive

Structure (SMILES): Cc1c(Cc2cccc(NC(=O)CCCCCCNC(=O)CCC(=O)Nc3cccc4c3C(=O)N(C3CCC(=O)NC3=O)C4=O)c2F)c(=O)oc2cc(Oc3ncccn3)ccc12 (configuration not stated)
Activity [3]: 45%

Structure (SMILES): Cc1ncsc1-c1ccc([C@H](C)NC(=O)[C@@H]2C[C@@H](O)CN2C(=O)[C@@H](NCCOCCOCCOCCOCCn2cc(CNc3cccc(Cc4c(C)c5ccc(Oc6ncccn6)cc5oc4=O)c3F)nn2)C(C)(C)C)cc1
Activity [1]: inactive

Structure (SMILES): Cc1ncsc1-c1ccc([C@H](C)NC(=O)[C@@H]2C[C@@H](O)CN2C(=O)[C@@H](NC(=O)CCC(=O)NCCCC(=O)Nc2cccc(Cc3c(C)c4ccc(Oc5ncccn5)cc4oc3=O)c2)C(C)(C)C)cc1
Activity [4]: < 5%
Activity (A-375 [5]): 21%

Structure (SMILES): CNS(=O)(=O)Nc1cccc(Cc2c(C)c3ccc(Oc4ncccn4)cc3oc2=O)c1F
IC50 (A-375 [14]): 1900 nM

Structure (SMILES): Cc1c(Cc2cccc(NC(=O)CCCCCCCNC(=O)CCC(=O)Nc3cccc4c3C(=O)N(C3CCC(=O)NC3=O)C4=O)c2F)c(=O)oc2cc(Oc3ncccn3)ccc12 (configuration not stated)
Activity [3]: 30%

Structure (SMILES): Cc1ncsc1-c1ccc([C@H](C)NC(=O)[C@@H]2C[C@@H](O)CN2C(=O)[C@@H](NCCOCCOCCOCCOCCn2cc(CNc3cccc(Cc4c(C)c5ccc(Oc6ncccn6)cc5oc4=O)c3)nn2)C(C)(C)C)cc1
Activity [1]: inactive

Structure (SMILES): Cc1ncsc1-c1ccc([C@H](C)NC(=O)[C@@H]2C[C@@H](O)CN2C(=O)[C@@H](NCCOCCOCCn2cc(CNc3cccc(Cc4c(C)c5ccc(Oc6ncccn6)cc5oc4=O)c3)nn2)C(C)(C)C)cc1
Activity [1]: inactive

Structure (SMILES): Cc1ncsc1-c1ccc([C@H](C)NC(=O)[C@@H]2C[C@@H](O)CN2C(=O)[C@@H](NC(=O)CCC(=O)NCCCCCCCCCCC(=O)Nc2cccc(Cc3c(C)c4ccc(Oc5ncccn5)cc4oc3=O)c2)C(C)(C)C)cc1
Activity [4]: < 5%

Structure (SMILES): Cc1c(Cc2cccc(NCc3cn(CCOCCOCCOCCNc4cccc5c4C(=O)N(C4CCC(=O)NC4=O)C5=O)nn3)c2F)c(=O)oc2cc(Oc3ncccn3)ccc12 (configuration not stated)
Activity [2]: inactive

Structure (SMILES): Cc1c(Cc2cccc(NCc3cn(CCOCCOCCOCCOCCOCCNc4cccc5c4C(=O)N(C4CCC(=O)NC4=O)C5=O)nn3)c2)c(=O)oc2cc(Oc3ncccn3)ccc12 (configuration not stated)
Activity [2]: inactive

Structure (SMILES): Cc1c(Cc2cccc(NCc3cn(CCOCCOCCOCCOCCOCCNc4cccc5c4C(=O)N(C4CCC(=O)NC4=O)C5=O)nn3)c2F)c(=O)oc2cc(Oc3ncccn3)ccc12 (configuration not stated)
Activity [2]: inactive

Structure (SMILES): Cc1ncsc1-c1ccc([C@H](C)NC(=O)[C@@H]2C[C@@H](O)CN2C(=O)[C@@H](NC(=O)CCC(=O)NCCCC(=O)Nc2cccc(Cc3c(C)c4ccc(Oc5ncccn5)cc4oc3=O)c2F)C(C)(C)C)cc1
Activity [4]: 20%
Activity (A-375 [5]): 13%

The next lines start with results.

Activity [1]: inactive
Structure (SMILES): Cc1ncsc1-c1ccc([C@H](C)NC(=O)[C@@H]2C[C@@H](O)CN2C(=O)[C@@H](NCCOCCOCCOCCOCCOCCn2cc(CNc3cccc(Cc4c(C)c5ccc(Oc6ncccn6)cc5oc4=O)c3)nn2)C(C)(C)C)cc1

Activity [3]: < 5%
Structure (SMILES): Cc1c(Cc2cccc(NC(=O)CCCCNC(=O)CCC(=O)Nc3cccc4c3C(=O)N(C3CCC(=O)NC3=O)C4=O)c2F)c(=O)oc2cc(Oc3ncccn3)ccc12 (configuration not stated)

Activity [1]: 20%
Structure (SMILES): Cc1ncsc1-c1ccc([C@H](C)NC(=O)[C@@H]2C[C@@H](O)CN2C(=O)[C@@H](NCCOCCOCCn2cc(CNc3cccc(Cc4c(C)c5ccc(Oc6ncccn6)cc5oc4=O)c3F)nn2)C(C)(C)C)cc1

Activity [4]: 70%
Structure (SMILES): Cc1ncsc1-c1ccc([C@H](C)NC(=O)[C@@H]2C[C@@H](O)CN2C(=O)[C@@H](NC(=O)CCC(=O)NCCCCCCC(=O)Nc2cccc(Cc3c(C)c4ccc(Oc5ncccn5)cc4oc3=O)c2F)C(C)(C)C)cc1

Activity [6]: inactive
Activity [7]: Active
Activity [8]: inactive
Activity [9]: inactive
DC50 [10]: 200 nM
Activity [4]: 85%
DC50 [11]: 2800 nM
Activity [12]: > 70%
IC50 (A-375 [14]): 2800 nM
Activity [15]: inactive
Activity [16]: Active
DC50 [17]: 300 nM
IC50 (A549): 27300 nM
Structure (SMILES): Cc1ncsc1-c1ccc([C@H](C)NC(=O)[C@@H]2C[C@@H](O)CN2C(=O)[C@@H](NC(=O)CCC(=O)NCCCCC(=O)Nc2cccc(Cc3c(C)c4ccc(Oc5ncccn5)cc4oc3=O)c2F)C(C)(C)C)cc1
Activity (A-375 [5]): 60%
Ratio IC50 [13]: 10

Activity [4]: 78%
Structure (SMILES): Cc1ncsc1-c1ccc([C@H](C)NC(=O)[C@@H]2C[C@@H](O)CN2C(=O)[C@@H](NC(=O)CCC(=O)NCCCCCCCC(=O)Nc2cccc(Cc3c(C)c4ccc(Oc5ncccn5)cc4oc3=O)c2F)C(C)(C)C)cc1

Activity [4]: 72%
Structure (SMILES): Cc1ncsc1-c1ccc([C@H](C)NC(=O)[C@@H]2C[C@@H](O)CN2C(=O)[C@@H](NC(=O)CCC(=O)NCCCCCC(=O)Nc2cccc(Cc3c(C)c4ccc(Oc5ncccn5)cc4oc3=O)c2F)C(C)(C)C)cc1

Activity [3]: inactive
Structure (SMILES): Cc1c(Cc2cccc(NC(=O)CCCNC(=O)CCC(=O)Nc3cccc4c3C(=O)N(C3CCC(=O)NC3=O)C4=O)c2F)c(=O)oc2cc(Oc3ncccn3)ccc12 (configuration not stated)

Activity [3]: inactive
Structure (SMILES): Cc1c(Cc2cccc(NC(=O)CCCCCNC(=O)CCC(=O)Nc3cccc4c3C(=O)N(C3CCC(=O)NC3=O)C4=O)c2F)c(=O)oc2cc(Oc3ncccn3)ccc12 (configuration not stated)

Activity [1]: inactive
Structure (SMILES): Cc1ncsc1-c1ccc([C@H](C)NC(=O)[C@@H]2C[C@@H](O)CN2C(=O)[C@@H](NCCOCCOCCOCCOCCOCCn2cc(CNc3cccc(Cc4c(C)c5ccc(Oc6ncccn6)cc5oc4=O)c3F)nn2)C(C)(C)C)cc1

Activity [4]: < 5%
Structure (SMILES): Cc1ncsc1-c1ccc([C@H](C)NC(=O)[C@@H]2C[C@@H](O)CN2C(=O)[C@@H](NC(=O)CCC(=O)NCCCCCCCCCCCC(=O)Nc2cccc(Cc3c(C)c4ccc(Oc5ncccn5)cc4oc3=O)c2)C(C)(C)C)cc1

Activity [4]: < 5%
Structure (SMILES): Cc1ncsc1-c1ccc([C@H](C)NC(=O)[C@@H]2C[C@@H](O)CN2C(=O)[C@@H](NC(=O)CCC(=O)NCCCCCCC(=O)Nc2cccc(Cc3c(C)c4ccc(Oc5ncccn5)cc4oc3=O)c2)C(C)(C)C)cc1

Activity [2]: inactive
Structure (SMILES): Cc1c(Cc2cccc(NCc3cn(CCOCCOCCOCCOCCNc4cccc5c4C(=O)N(C4CCC(=O)NC4=O)C5=O)nn3)c2F)c(=O)oc2cc(Oc3ncccn3)ccc12 (configuration not stated)

Activity [2]: inactive
Structure (SMILES): Cc1c(Cc2cccc(NCc3cn(CCOCCOCCOCCOCCNc4cccc5c4C(=O)N(C4CCC(=O)NC4=O)C5=O)nn3)c2)c(=O)oc2cc(Oc3ncccn3)ccc12 (configuration not stated)

Activity [1]: inactive
Structure (SMILES): Cc1ncsc1-c1ccc([C@H](C)NC(=O)[C@@H]2C[C@@H](O)CN2C(=O)[C@@H](NCCOCCOCCOCCn2cc(CNc3cccc(Cc4c(C)c5ccc(Oc6ncccn6)cc5oc4=O)c3)nn2)C(C)(C)C)cc1
